ChEMBL document CHEMBL1156778, “Synthesis and structure-activity studies of biphenyl analogues of the tuberculosis drug (6S)-2-nitro-6-{[4-(trifluoromethoxy)benzyl]oxy}-6,7-dihydro-5H-imidazo[2,1-b][1,3]oxazine (PA-824)” (J Med Chem, 2010)
pIC50: −log10 of the molar value. ≈ marks a conversion by molar mass, not a printed value.

Assays:
[1] = system: Vero; assay: Cytotoxicity against african green monkey Vero cells after 72 hrs by MTS assay; assay type: cell-based; conditions: Chlorocebus sabaeus
Method in brief: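 VERO cells (CCL-81), 72 h exposure, tetrazolium dye read-out.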

[2] = system: Mycobacterium tuberculosis; assay: Antitubercular activity against Mycobacterium tuberculosis H37Rv in anaerobic condition after 7 days by low oxygen recovery assay; assay type: functional; conditions: 168 h
[3] = system: Mycobacterium tuberculosis; assay: Antitubercular activity against Mycobacterium tuberculosis H37Rv in aerobic condition after 7 days by microplate alamar blue assay; assay type: functional; conditions: 168 h
Method in brief: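 M. tuberculosis H37Rv, replicating culture; 8-day microplate assay with Alamar blue added on day 7 to read growth. […] Mean of at least two independent determinations ± SD.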

## Nc1cccc(-c2ccc(CO[C@@H]3COc4nc([N+](=O)[O-])cn4C3)cc2)c1
[1]
  pIC50: < 3.90
[2]
  MIC: 1.4 µM (≈ 0.513 µg/mL)
[3]
  MIC: 0.12 µM (≈ 0.044 µg/mL)

## O=[N+]([O-])c1cn2c(n1)OC[C@@H](OCc1ccc(-c3ccccc3F)cc1)C2
[1]
  pIC50: < 3.90
[2]
  MIC: 0.67 µM (≈ 0.247 µg/mL)
[3]
  MIC: 0.19 µM (≈ 0.0702 µg/mL)

## N#Cc1ccc(-c2cccc(CO[C@@H]3COc4nc([N+](=O)[O-])cn4C3)c2)cc1
[1]
  pIC50: < 3.90
[2]
  MIC: 4.8 µM (≈ 1.81 µg/mL)
[3]
  MIC: 0.23 µM (≈ 0.0866 µg/mL)

## O=[N+]([O-])c1cn2c(n1)OC[C@@H](OCc1ccc(-c3cc(F)c(F)c(F)c3)cc1)C2
[1]
  pIC50: < 3.90
[2]
  MIC: 0.76 µM (≈ 0.308 µg/mL)
[3]
  MIC: 0.04 µM (≈ 0.0162 µg/mL)

## CC(C)(C)OCc1ccc(-c2ccc(CO[C@@H]3COc4nc([N+](=O)[O-])cn4C3)cc2)cc1
[1]
  pIC50: < 3.90
[2]
  MIC: 3.1 µM (≈ 1.36 µg/mL)
[3]
  MIC: 0.077 µM (≈ 0.0337 µg/mL)

## O=[N+]([O-])c1cn2c(n1)OC[C@@H](OCc1ccc(-c3cccc(F)c3)cc1)C2
[1]
  pIC50: < 3.90
[2]
  MIC: 2.2 µM (≈ 0.813 µg/mL)
[3]
  MIC: 0.045 µM (≈ 0.0166 µg/mL)

## N#Cc1cccc(-c2ccc(CO[C@@H]3COc4nc([N+](=O)[O-])cn4C3)cc2)c1
[1]
  pIC50: < 3.90
[2]
  MIC: 1.3 µM (≈ 0.489 µg/mL)
[3]
  MIC: 0.12 µM (≈ 0.0452 µg/mL)

## O=[N+]([O-])c1cn2c(n1)OC[C@@H](OCc1ccc(-c3ccc(Cl)cc3)cc1)C2
[1]
  pIC50: < 3.90
[2]
  MIC: 2.7 µM (≈ 1.04 µg/mL)
[3]
  MIC: 0.015 µM (≈ 0.00579 µg/mL)

## O=[N+]([O-])c1cn2c(n1)OC[C@@H](OCc1cccc(-c3ccc4ccccc4c3)c1)C2
[1]
  pIC50: < 3.90
[2]
  MIC: 3.2 µM (≈ 1.28 µg/mL)
[3]
  MIC: 0.12 µM (≈ 0.0482 µg/mL)

## CC(C)c1ccc(-c2ccc(CO[C@@H]3COc4nc([N+](=O)[O-])cn4C3)cc2)cc1
[1]
  pIC50: < 3.90
[2]
  MIC: > 32 µM
[3]
  MIC: 0.1 µM (≈ 0.0393 µg/mL)

## COc1cccc(Cl)c1-c1ccc(CO[C@@H]2COc3nc([N+](=O)[O-])cn3C2)cc1
[1]
  pIC50: < 3.90
[2]
  MIC: 0.74 µM (≈ 0.308 µg/mL)
[3]
  MIC: 0.055 µM (≈ 0.0229 µg/mL)

## O=[N+]([O-])c1cn2c(n1)OC[C@@H](OCc1cccc(-c3ccc(OC(F)F)cc3)c1)C2
[1]
  pIC50: < 3.90
[2]
  MIC: 2.8 µM (≈ 1.17 µg/mL)
[3]
  MIC: 0.06 µM (≈ 0.025 µg/mL)

## O=[N+]([O-])c1cn2c(n1)OC[C@@H](OCc1ccc(-c3ccccc3OC(F)(F)F)cc1)C2
[1]
  pIC50: < 3.90
[2]
  MIC: 0.97 µM (≈ 0.422 µg/mL)
[3]
  MIC: 0.035 µM (≈ 0.0152 µg/mL)

## COc1ccc(-c2ccc(CO[C@@H]3COc4nc([N+](=O)[O-])cn4C3)cc2)cc1
[1]
  pIC50: < 3.90
[2]
  MIC: 6.8 µM (≈ 2.59 µg/mL)
[3]
  MIC: 0.065 µM (≈ 0.0248 µg/mL)

## O=[N+]([O-])c1cn2c(n1)OC[C@@H](OCc1ccc(-c3ccc(Cl)c(O)c3)cc1)C2
[1]
  pIC50: < 3.90
[2]
  MIC: 2.1 µM (≈ 0.844 µg/mL)
[3]
  MIC: 0.2 µM (≈ 0.0804 µg/mL)

## O=[N+]([O-])c1cn2c(n1)OC[C@@H](OCc1ccc(-c3cccc(Cl)c3)cc1)C2
[1]
  pIC50: < 3.90
[2]
  MIC: 1.6 µM (≈ 0.617 µg/mL)
[3]
  MIC: 0.06 µM (≈ 0.0231 µg/mL)

## O=[N+]([O-])c1cn2c(n1)OC[C@@H](OCc1ccc(-c3ccccc3Oc3ccccc3)cc1)C2
[1]
  pIC50: < 3.90
[2]
  MIC: 1.8 µM (≈ 0.798 µg/mL)
[3]
  MIC: 0.06 µM (≈ 0.0266 µg/mL)

## N#Cc1cccc(-c2cccc(CO[C@@H]3COc4nc([N+](=O)[O-])cn4C3)c2)c1
[1]
  pIC50: < 3.90
[2]
  MIC: 3.7 µM (≈ 1.39 µg/mL)
[3]
  MIC: 0.17 µM (≈ 0.064 µg/mL)

## O=[N+]([O-])c1cn2c(n1)OC[C@@H](OCc1ccc(-c3ccccc3)cc1)C2
[1]
  pIC50: < 3.90
[2]
  MIC: 3.9 µM (≈ 1.37 µg/mL)
[3]
  MIC: 0.045 µM (≈ 0.0158 µg/mL)

## O=[N+]([O-])c1cn2c(n1)OC[C@@H](OCc1ccc(-c3ccccc3O)cc1)C2
[1]
  pIC50: < 3.90
[2]
  MIC: 4.6 µM (≈ 1.69 µg/mL)
[3]
  MIC: 0.12 µM (≈ 0.0441 µg/mL)

## O=[N+]([O-])c1cn2c(n1)OC[C@@H](OCc1ccc(-c3ccc(F)c(F)c3)cc1)C2
[1]
  pIC50: < 3.90
[2]
  MIC: 1.2 µM (≈ 0.465 µg/mL)
[3]
  MIC: 0.03 µM (≈ 0.0116 µg/mL)

## O=[N+]([O-])c1cn2c(n1)OC[C@@H](OCc1ccc(-c3cccc(OCCO)c3)cc1)C2
[1]
  pIC50: < 3.90
[2]
  MIC: 5.4 µM (≈ 2.22 µg/mL)
[3]
  MIC: 0.46 µM (≈ 0.189 µg/mL)

## O=[N+]([O-])c1cn2c(n1)OC[C@@H](OCc1ccc(-c3ccc(-c4ccccc4)cc3)cc1)C2
[1]
  pIC50: < 3.90
[2]
  MIC: > 32 µM
[3]
  MIC: 0.09 µM (≈ 0.0385 µg/mL)

## COc1ccccc1-c1ccc(CO[C@@H]2COc3nc([N+](=O)[O-])cn3C2)cc1
[1]
  pIC50: < 3.90
[2]
  MIC: 1.4 µM (≈ 0.534 µg/mL)
[3]
  MIC: 0.065 µM (≈ 0.0248 µg/mL)

## O=[N+]([O-])c1cn2c(n1)OC[C@@H](OCc1cccc(-c3ccc(C(F)(F)F)cc3)c1)C2
[1]
  pIC50: < 3.90
[2]
  MIC: 2.9 µM (≈ 1.22 µg/mL)
[3]
  MIC: 0.12 µM (≈ 0.0503 µg/mL)
